# Hits are enriched below; roughly 3.1% of the tested compounds scored in any of these assays.
# IMP-1 inhibitor – inhibitors of Pseudomonas aeruginosa IMP-1 metallo-beta-lactamase | inhibition, % at 5.6 µM | 290,000 compounds, 0.45% hits | AID 1556 | purified IMP-1, nitrocefin hydrolysis, epi-absorbance fluorescence;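 active = inhibition above the mean plus 3 SD of all compounds in the same screening run, cut at about 4.5% in these data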
#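 System: purified IMP-1; amount: IMP-1 0.2 nM before substrate addition; compound: single dose, 5.6 µM; times: 25 °C, 15 min preincubation, 25 min reaction; signal: Epi-absorbance via hydrolysed-nitrocefin quenching of white-plate fluorescence, 480/530 nm, EDTA stop; benchmarks: DMSO with and without IMP-1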
# SUMO HTRF inh – inhibitors of human SUMOylation (UBC9); P63279; HTRF SUMOylation assay, SAE1/SAE2 + UBC9, in vitro; inhibition, % at 35 µM; 290,000 compounds, 0.36% hits; AID 2006; in the data active = inhibition above about 50%, passing the limit was not always enough
# Target sequence (P63279 whole entry, looked up): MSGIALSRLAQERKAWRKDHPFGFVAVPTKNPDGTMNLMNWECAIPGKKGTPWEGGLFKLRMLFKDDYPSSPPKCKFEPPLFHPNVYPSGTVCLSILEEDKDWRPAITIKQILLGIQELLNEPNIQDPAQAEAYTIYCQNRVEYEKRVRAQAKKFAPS
# core dimer inh – HCV core protein dimerization inhibition | inhibition, % at 5 µM | 300,000 compounds, 0.33% hits | TR-FRET GST/Flag-core106 dimerization, 1536-well;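 active = inhibition above the mean of all tested compounds plus 3 SD, set per screening campaign, cut at about 45% in these data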
#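 System: GST-tagged and Flag-tagged HCV core protein residues 1-106 / Input: core106 proteins, GST 13.5 nM and Flag 17 nM / Buffer or medium: KF-containing HEPES buffer, pH 7.45, DTT, CHAPS, BSA / Probe or stimulus: Eu-anti-GST and XL665-anti-Flag labelled anti-tag antibodies / Schedule: 4 h, 22.5 °C incubation / Technique: TR-FRET 671 and 617 nm emission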
# VIM-2 inh – blocks Pseudomonas aeruginosa VIM-2 metallo-beta-lactamase. inhibition, % at 5.6 µM. 290,000 compounds, 0.89% hits. purified VIM-2, nitrocefin hydrolysis, epi-absorbance fluorescence;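 active = inhibition above the mean of all tested compounds plus 3 SD, cutoff set per screening run, cut at about 7.5% in these data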;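 also: red hydrolysis product quenches plate fluorescence so inhibitors raise well fluorescence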
# PHOSPHO1 inh – inhibitors of human PHOSPHO1 phosphatase | 290,000 compounds, 1.1% hits | Q8TCT1 | AID 1565 | inhibition, % at 13.3 µM | recombinant PHOSPHO1, absorbance phosphatase assay; in the data active = inhibition above about 60%
# Target sequence (Q8TCT1 whole entry, looked up): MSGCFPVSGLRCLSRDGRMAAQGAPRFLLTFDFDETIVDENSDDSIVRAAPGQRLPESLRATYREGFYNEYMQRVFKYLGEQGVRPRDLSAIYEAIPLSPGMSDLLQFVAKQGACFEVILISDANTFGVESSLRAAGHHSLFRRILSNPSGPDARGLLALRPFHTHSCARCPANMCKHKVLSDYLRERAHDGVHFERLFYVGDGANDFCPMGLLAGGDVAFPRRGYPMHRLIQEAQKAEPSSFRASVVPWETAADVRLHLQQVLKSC
# NS3 helicase inh – inhibitors of Hepatitis C virus NS3 helicase | 290,000 compounds, 0.56% hits | inhibition, % at 10.9 µM | NS3 helicase DNA unwinding, Cy5 molecular beacon fluorescence;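 active = inhibition above the mean of all tested compounds plus 3 SD, set per campaign, cut at about 35% in these data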
#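 Compound dosing – single dose, 10.9 µM nominal final, DMSO 0.8% final · System – NS3 helicase fragment of HCV · Buffer or medium – MOPS pH 6.5, MgCl2, DTT, Tween20, BSA · Signal – Cy5 beacon fluorescence read at start and 1 h · Also added – annealed dual-labelled DNA beacon duplex, ATP-started · Schedule – 1 h at 25 °C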
# Numbers stand for hits; – = inactive; · = no result shown.
SMILES,IMP-1 inhibitor,SUMO HTRF inh,core dimer inh,VIM-2 inh,PHOSPHO1 inh,NS3 helicase inh
Cc1ccc2c(cnn2C(=O)CCC(=O)NC2CCCCC2)c1,–,–,–,–,–,–
Cc1ccc(S(=O)(=O)N2CCN(c3ccnc4cc(Cl)ccc34)CC2)cc1,–,–,–,10,–,–
O=C(/C=C/c1ccco1)NC(=S)Nc1cccc(-c2nc3ccccc3o2)c1,–,–,56.0,–,–,–
CCOC(=O)C(Sc1ncnc2c1sc1nc(N3CCOCC3)c3c(c12)CCCC3)c1ccccc1 (stereo unspecified),6.2,–,·,–,–,–
Cc1cccc(CN2CCC(Oc3ccc(C(=O)N4CCCC4)cc3)CC2)n1,–,–,–,–,–,–
COc1ccc(N=c2ssnc2Cl)cc1,–,–,–,–,77,–
S=c1[nH]nc(-c2ccco2)n1/N=C/c1cccc(Cl)c1,–,–,–,9.1,–,–
CCOc1ccc(Nc2n[nH]c(=S)s2)cc1,–,–,–,–,–,–
CC(O)CNc1nc2ccccc2n1CC(=O)NCC(F)(F)F (stereo unspecified),–,–,–,–,73.2,–
CC(N)c1ccc(Cl)cc1Cl (stereo unspecified),–,–,–,–,–,–
CC1CCCCN1S(=O)(=O)c1ccc(C(=O)Nc2nnc(C3=COCCO3)o2)cc1 (stereo unspecified),–,–,–,–,–,–
O=C(OC(C(=O)O)C(OC(=O)c1ccccc1)C(=O)NCc1ccccc1)c1ccccc1 (stereo unspecified),6.4,–,–,–,–,–
COc1ccc(S(=O)(=O)N2CCC(O)(c3ccc(Cl)cc3)CC2)cc1,–,–,–,–,–,–
O=C(Cc1cccc2ccccc12)N/N=C/c1ccc(Sc2cccc3cccnc23)o1,–,–,–,–,80.2,–
O=C(C1=NN[C@@H]2C(=O)N(c3cccc(F)c3)C(=O)[C@H]12)C(c1ccccc1)c1ccccc1,5.2,–,–,–,–,–
O=S(=O)(c1ccc2c(c1)C(=NO)c1cc(S(=O)(=O)N3CCCCC3)ccc1-2)N1CCCCC1,–,–,48,–,–,–
Cc1ccc2cc(CCNS(=O)(=O)c3ccc(F)cc3)c(=O)[nH]c2c1C,–,–,–,–,–,–
CCC(=O)Nc1cc(=O)[nH]c2nc(-c3ccc(Cl)cc3)nn12,–,–,–,–,–,–
CC(O)CNc1nc2ccccc2n1CC(=O)NC12CC3CC(CC(C3)C1)C2 (stereo unspecified),–,–,–,–,–,–
N#C/C(=C\c1ccc(O)c(O)c1)C(=O)Nc1cccc2ncccc12,–,·,65,–,–,–
O=C1c2ccccc2-c2cccc(C(=O)N3CCN(C(=O)c4ccccc4)CC3)c21,–,–,–,–,60,–
Cc1ccc(NC(=O)CSc2ncn(-c3ccccc3)n2)cc1C,–,–,–,–,–,–
Cc1cccc2c(SCC(N)=O)nc(-c3ccccc3)nc12,–,–,–,–,–,–
Cc1ccc(N2C(=S)N=C(Nc3ccccc3C)C23CCOC(C)(C)C3)cc1 (stereo unspecified),–,–,–,–,70.5,–
Clc1nssc1=Nc1ccccc1,–,–,·,–,97,–
SMILES,IMP-1 inhibitor,SUMO HTRF inh,core dimer inh,VIM-2 inh,PHOSPHO1 inh,NS3 helicase inh
N#C/C(=C\c1ccc(C(=O)O)cc1)c1nc2sc3c(c2c(=O)[nH]1)CCCC3,–,60,·,–,–,–
Cc1ccc(N2C(=O)C3CC(c4ccccc4)=C4C5C=CC(C6C(=O)N(c7ccc(C)cc7C)C(=O)C56)C4C3C2=O)c(C)c1 (stereo unspecified),–,–,52,–,–,–
Cc1ccc(NC(=O)CSc2nnc(CSc3nc(C)cc(C)n3)n2Cc2ccco2)c(C)c1,–,–,–,–,–,–
O=C(N/N=C/c1ccncc1)c1cccc(NC(=O)c2ccc(Cl)cc2)c1,–,62.0,–,–,–,–
Clc1ccc(NCc2ccsc2)cc1,–,–,–,–,–,–
Cc1cc(=O)oc2c(C)c(OCC(=O)NCCCN3CCCC3=O)ccc12,–,–,–,–,–,–
CC(C)C(=O)Nc1nnc(CSCc2ccccc2F)s1,–,–,–,10.3,–,–
S=c1[nH]nc(-c2cccnc2)n1/N=C/C=C/c1ccccc1,–,–,–,–,67.4,–
CC(=O)N1CCCC(C(=O)c2ccc(Oc3ccccc3)cc2)C1 (stereo unspecified),–,–,–,–,–,–
O=C(c1cc(COc2ccc3ncccc3c2)on1)N1CCCC(O)C1 (stereo unspecified),–,–,–,–,–,–
Cc1cc(=O)oc2cc(NC(=O)C(C)Oc3ccc(F)cc3)ccc12 (stereo unspecified),·,·,–,·,·,·
CN(C)C(=S)SCC(=O)Nc1cccc(C(F)(F)F)c1,–,–,–,–,67.3,–
CC(=O)C1=C(C)NC(SCC(=O)c2ccc(Cl)cc2)=C(C#N)C1c1ccco1 (stereo unspecified),–,–,–,–,–,–
O=C1C2CCCCN2C(=O)N1CCCCN1CCN(c2cccc(Br)c2)CC1 (stereo unspecified),–,–,–,–,·,–
CCCCC1=CC2=C(c3ccco3)C(=O)C(C)(OC(=O)c3ccc(OC)cc3)C(=O)C2=CN1C1CCCC1 (stereo unspecified),·,·,58.6,·,·,·
O=c1n(Cc2ccc(Cl)cc2)c2sc3c(c2c2ncnn12)CCCC3,–,–,–,–,–,–
Cc1ccc(Cn2c(SCC(C)C)nc3c2c(=O)[nH]c(=O)n3C)cc1,–,–,–,–,90,–
O=c1[nH][nH]c(=S)n1-c1ccccc1C(F)(F)F,–,–,·,–,90.4,–
COc1ccc(S(=O)(=O)N2CCC(O)(c3ccc(Cl)cc3)CC2)cc1OC,–,–,–,–,63.9,–
CCCC(=O)Nc1ccc(C=C(C(C)=O)C(C)=O)cc1,–,–,–,–,–,–
O=C(NNC(=S)NC(=O)C12CC3CC(CC(C3)C1)C2)c1ccncc1,–,–,–,–,66,–
COc1cccc(OC)c1C(=O)Nc1cccc(-n2cnnn2)c1,–,–,–,–,72,–
Cc1ccc(S(=O)(=O)N2CCOC23CCN(C(=O)C(=O)NCc2ccccc2)CC3)cc1,·,·,–,·,·,·
Cc1cccc(NC(=S)NC(=O)/C=C/c2ccco2)c1,–,–,–,–,–,–
O=C(Nc1nnc(SCC(=O)N2CCCCC2)s1)c1cccs1,–,–,–,–,74.0,–
O=C(c1ccc(Cl)c([N+](=O)[O-])c1)N(Cc1ccco1)C1CCS(=O)(=O)C1 (stereo unspecified),–,–,–,–,–,–
CCN(CC)c1ccc2c(O)cc(=O)oc2c1,–,–,–,–,–,–
CC(=O)C1=C(c2ccccc2)NC(=O)NC1c1cccs1 (stereo unspecified),–,–,–,–,–,–
CCN(CC)S(=O)(=O)c1cccc(C(=O)NCC2CCCCC2)c1,–,–,–,–,–,–
Cc1ccc(CNC(=O)c2cc3ccccc3oc2=O)cc1,·,·,–,·,·,·

# Compound activity: PubChem, several laboratories
